Test results published in ChEMBL document CHEMBL4184225, “Discovery of selective 2,4-diaminoquinazoline toll-like receptor 7 (TLR 7) agonists” (Bioorg Med Chem Lett, 2018).

Legend:
[1] = target: T1, Toll-like receptor 7 (Homo sapiens) (UniProt Q9NYK1); test: Agonist activity at TLR7 in human PBMC assessed as suppression of HCV replicon replication in human HuH7 luc/neo cells harboring RNA encoding bicistronic expression construct comprising wild type HCV type 1b NS3-NS5B regions exposed to conditioned media from compound treated PBMCs by luciferase reporter gene assay; assay type: cell-based
T1 sequence (whole entry): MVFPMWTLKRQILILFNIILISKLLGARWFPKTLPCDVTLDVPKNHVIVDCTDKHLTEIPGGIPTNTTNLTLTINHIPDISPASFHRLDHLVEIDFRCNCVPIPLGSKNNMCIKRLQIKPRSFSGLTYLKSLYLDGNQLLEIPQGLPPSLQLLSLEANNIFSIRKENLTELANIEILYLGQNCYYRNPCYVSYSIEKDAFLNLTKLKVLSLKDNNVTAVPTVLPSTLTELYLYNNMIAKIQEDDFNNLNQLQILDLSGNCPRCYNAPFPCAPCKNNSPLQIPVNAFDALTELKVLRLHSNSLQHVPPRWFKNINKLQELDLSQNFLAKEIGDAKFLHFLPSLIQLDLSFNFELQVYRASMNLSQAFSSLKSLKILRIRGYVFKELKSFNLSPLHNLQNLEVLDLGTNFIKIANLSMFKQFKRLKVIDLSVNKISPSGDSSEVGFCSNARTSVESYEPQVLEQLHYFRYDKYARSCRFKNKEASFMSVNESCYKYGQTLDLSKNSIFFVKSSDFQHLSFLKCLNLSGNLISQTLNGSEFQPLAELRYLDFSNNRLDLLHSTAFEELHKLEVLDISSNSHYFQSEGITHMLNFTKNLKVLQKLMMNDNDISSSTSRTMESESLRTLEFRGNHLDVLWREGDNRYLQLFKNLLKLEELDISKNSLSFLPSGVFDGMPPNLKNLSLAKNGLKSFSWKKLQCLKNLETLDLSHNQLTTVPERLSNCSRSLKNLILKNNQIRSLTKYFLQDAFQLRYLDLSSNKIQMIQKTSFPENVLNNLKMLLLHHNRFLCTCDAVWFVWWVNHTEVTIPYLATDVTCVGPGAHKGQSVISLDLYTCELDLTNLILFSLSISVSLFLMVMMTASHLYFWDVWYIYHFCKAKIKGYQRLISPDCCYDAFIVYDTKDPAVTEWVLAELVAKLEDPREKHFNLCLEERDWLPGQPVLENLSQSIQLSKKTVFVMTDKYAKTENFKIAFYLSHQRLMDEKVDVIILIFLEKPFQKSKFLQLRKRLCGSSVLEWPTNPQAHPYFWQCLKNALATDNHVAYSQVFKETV
How it was run: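 PBMCs from buffy coats of at least two donors (Ficoll), in RPMI with 10% human AB serum, 2 x 10^5 cells/well, incubated overnight with compound. Supernatant transferred onto Huh7-luc/neo replicon cells plated the day before (2.2 x 10^3/well). Luciferase read after 24 h. EC50 is the concentration applied to PBMCs giving 50% luciferase reduction. Recombinant IFN-α2a standard.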

[2] = Cytotoxic activity against HEK293 cells assessed as reduction in cell viability incubated for 6 hrs; assay type: cell-based; conditions: human
How it was run: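 HEK293 cells transfected with the CMV-TLR7 construct alone, treated with a compound dilution series for 6 h at 37°C, 5% CO₂. Viability read by ATP luminescence. Reported as CC50.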

[3] = target: T2, Toll-like receptor 8 (Homo sapiens, UniProt Q9NR97); test: Agonist activity at human TLR8 expressed in HEK293 cells assessed as induction of receptor activation incubated for 6 hrs by NF-kappaB-luciferase reporter gene assay; assay type: cell-based; conditions: hek293, 6 h
T2 sequence (Q9NR97 whole entry): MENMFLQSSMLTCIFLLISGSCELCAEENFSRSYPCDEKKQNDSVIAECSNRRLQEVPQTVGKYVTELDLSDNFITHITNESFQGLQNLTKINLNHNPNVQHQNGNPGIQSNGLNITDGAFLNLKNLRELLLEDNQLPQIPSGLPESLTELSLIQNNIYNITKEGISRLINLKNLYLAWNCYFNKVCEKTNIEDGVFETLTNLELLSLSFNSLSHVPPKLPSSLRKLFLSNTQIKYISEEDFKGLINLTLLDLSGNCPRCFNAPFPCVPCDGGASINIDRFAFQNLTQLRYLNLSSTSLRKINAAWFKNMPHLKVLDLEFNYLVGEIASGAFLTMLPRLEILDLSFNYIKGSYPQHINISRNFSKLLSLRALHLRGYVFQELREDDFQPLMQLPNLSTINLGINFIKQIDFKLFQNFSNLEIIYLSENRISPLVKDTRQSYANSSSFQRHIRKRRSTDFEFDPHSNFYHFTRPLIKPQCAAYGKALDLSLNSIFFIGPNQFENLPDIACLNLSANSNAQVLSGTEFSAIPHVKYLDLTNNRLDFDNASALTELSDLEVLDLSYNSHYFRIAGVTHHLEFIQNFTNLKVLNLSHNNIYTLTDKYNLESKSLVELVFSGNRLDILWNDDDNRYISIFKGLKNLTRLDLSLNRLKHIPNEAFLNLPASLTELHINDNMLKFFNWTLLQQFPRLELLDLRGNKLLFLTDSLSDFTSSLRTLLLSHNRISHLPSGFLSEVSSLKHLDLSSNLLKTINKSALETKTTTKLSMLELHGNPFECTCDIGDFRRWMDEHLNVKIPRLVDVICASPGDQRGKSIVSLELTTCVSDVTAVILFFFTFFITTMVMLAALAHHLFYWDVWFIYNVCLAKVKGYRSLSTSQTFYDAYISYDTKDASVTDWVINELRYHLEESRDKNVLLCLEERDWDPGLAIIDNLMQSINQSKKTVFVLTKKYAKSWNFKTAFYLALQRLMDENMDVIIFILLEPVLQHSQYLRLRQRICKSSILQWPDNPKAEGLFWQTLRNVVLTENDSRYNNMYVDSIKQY
How it was run: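 HEK293 cells transiently transfected overnight at 37°C with CMV-TLR8 plasmid (wild type or dLRR2 mutant) plus NFκB-luc reporter, then exposed to compound for 6 h at 37°C, 5% CO₂. Luciferase read-out. Quadruplicate dose-response. LEC is the concentration giving an effect at least two-fold above the assay SD, averaged over two or more independent experiments.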

[4] = target: T1, Toll-like receptor 7 (Homo sapiens); test: Agonist activity at human TLR7 expressed in HEK293 cells assessed as induction of receptor activation incubated for 6 hrs by NF-kappaB-luciferase reporter gene assay; assay type: cell-based
How it was run: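 HEK293 cells transiently transfected overnight with CMV-TLR7 (wild type or dLRR2 mutant) plus NFκB-luc plasmids. Seeded at 1.67 x 10^5 cells/mL onto compound in 4% DMSO (stock), 6 h at 37°C, 5% CO2, luciferase readout. Quadruplicate dose-response. LEC is the concentration giving an effect at least two-fold above assay SD. Values averaged over independent experiments where repeated.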

[5] = Metabolic stability in mouse liver microsomes assessed as drug metabolism after 15 mins at 1 uM; assay type: ADME, microsome; conditions: read-out: Drug metabolism
How it was run: (§1)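 Compound at 1µM incubated with liver microsomes of the stated species. Percent of compound metabolized after 15 min.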

[6] = Metabolic stability in human liver microsomes assessed as drug metabolism after 15 mins at 1 uM; assay type: ADME, microsome; conditions: read-out: Drug metabolism; how it was run: as §1

SMILES | MEC [1] [µM] | CC50 at 6 h [2] [µM] | MEC [3] [µM] | MEC [4] [µM] | metabolised at 0.25 h, 1 µM [5] [%] | metabolised at 0.25 h, 1 µM [6] [%]
CCCCNc1nc(N)nc2ccc(OC)cc12 | 2.44 | > 18 | 1.8 | 5.6 |  | 
CCNc1nc(N)nc2ccccc12 | 2.27 | > 25 | 0.77 | 3.07 |  | 
CCCCNc1nc(N)nc2ccc(CO)cc12 | 0.14 | > 18 | 0.2 | 0.9 |  | 
CCCCNc1nc(N)nc2cccc(C(=O)N(C)C(C)C)c12 | 1.92 | > 25 | > 25 | 5.62 |  | 
CCCCNc1nc(N)nc2ccc(CCc3ccccn3)cc12 | 0.04 | > 18 | 0.3 | 0.1 |  | 
CCCCNc1nc(N)nc2ccc(C(C)O)cc12 (centres undefined) | 8.49 | > 18 | 5.8 | 12 |  | 
CCCCNc1nc(N)nc2cc(OC)c(OC)cc12 | 2.05 | > 18 | 1.1 | 10 |  | 
CCCCNc1nc(N)nc2ccc(F)cc12 | 0.11 | > 18 | 0.1 | 0.3 |  | 
COCCCNc1nc(N)nc2ccccc12 | 0.04 | > 25 | 0.01 | 0.46 |  | 
CCCCNc1nc(N)nc2c(F)cccc12 | 0.07 | > 18 | 0.3 | 0.2 |  | 
CCCCNc1nc(N)nc2cc(C(N)=O)ccc12 | 0.15 | > 18 | 2 | 0.4 |  | 
CCCCNc1nc(N)nc2cc(F)c(F)cc12 | 0.26 | > 18 | 0.1 | 1.8 |  | 
CCCCNc1nc(N)nc2cc(CN(C)C)ccc12 | 0.04 | > 18 | 0.04 | 0.2 |  | 
CC(C)CCNc1nc(N)nc2ccccc12 | 1.5 | > 25 | 2.11 | > 25 |  | 
CCCCCNc1nc(N)nc2ccccc12 | 0.04 | > 25 | 0.1 | 0.06 |  | 
CCCCNc1nc(N)nc2cc(C(=O)N(C)C)ccc12 | 0.06 | > 18 | 0.5 | 0.1 |  | 
CCCCNc1nc(N)nc2cc(OC)ccc12 | 0.15 | > 18 | 0.3 | 0.9 |  | 
CCCCNc1nc(N)nc2ccc(C#N)cc12 | 13.2 | > 18 | 7.1 | > 25 |  | 
CCCCNc1nc(N)nc2cc(CO)ccc12 | 0.05 | > 18 | 0.1 | 0.1 |  | 
CCCC(C)Nc1nc(N)nc2ccccc12 (centres undefined) | 0.1 | > 25 | 0.17 | 0.71 |  | 
CCCCNc1nc(N)ncc1OCC | 1.43 | > 25 | 1.1 | 4.7 |  | 
CCCNc1nc(N)nc2ccccc12 | 0.67 | > 25 | 0.93 | 1.07 |  | 
CCCCNc1nc(N)nc2ccc(C(C)=O)cc12 | 2.39 | > 18 | 1.9 | 6.1 |  | 
CCCCNc1nc(N)nc2cccc(CC3CCCC3)c12 | 0.09 | > 25 | > 25 | 0.12 |  | 
CCCCNc1nc(N)nc2ccc(CCc3ccc(N(C)C)cc3)cc12 | 0.15 | > 18 | 0.5 | 0.2 |  | 
CNc1nc(N)nc2ccccc12 | 8.88 | > 25 | 6.87 | 18.7 |  | 
CCCCNc1nc(N)nc2cccc(Cl)c12 | 0.17 | > 25 |  | 1 | 88 | 99
